The subject of series [1] is Human betaherpesvirus 5. The series is described as follows: Antiviral activity against Human cytomegalovirus AD169 infected in HEL cells assessed as reduction in viral cytopathic effect. Format: functional, organism-based. The following applies: Human betaherpesvirus 5, AD169, HEL. A digest of the protocol: (§1)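 Confluent cell monolayers were infected with 100 CCID50 of virus (1 CCID50 is the dose infecting 50% of cultures) with test compound at varying concentrations (100, 20, … μM). CPE was scored once it was complete in untreated infected controls.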

The subject of series [2] is Human betaherpesvirus 5. The series is described as follows: Antiviral activity against Human cytomegalovirus Davis infected in HEL cells assessed as reduction in viral cytopathic effect. The note with it: Human betaherpesvirus 5, Davis. It is filed as functional, organism-based. In outline:
as §1

Series [3] deals with Human alphaherpesvirus 3. In words: Antiviral activity against Varicella zoster virus Oka infected in HEL cells assessed as reduction in viral plaque formation. Format: functional, organism-based. The note with it: Human alphaherpesvirus 3, strain Oka vaccine. A digest of the protocol: (§2)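 Confluent cultures were inoculated with 20 PFU of virus with compound at varying concentrations (100, 20, … μM). Plaques were counted once plaque formation was complete in untreated infected controls.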

For series [4], the system named is Human alphaherpesvirus 3. The series is described as follows: Antiviral activity against thymidine kinase deficient Varicella zoster virus 07/1 infected in HEL cells assessed as reduction in viral plaque formation. It is filed as functional, organism-based. The following applies: Human alphaherpesvirus 3, 07/1, HEL. In outline:
as §2

Series [5] is described as follows: Cytotoxicity against HEL cells assessed as alteration of cell morphology by microscopic method. Format: cell-based. The note with it: human. A digest of the protocol: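 MCC is the lowest compound concentration giving a microscopically visible alteration of cell morphology.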
Series [6] has as its system HEL. The series is described as follows: Cytostatic activity against HEL cells after 3 days by Coulter counting method. The note with it: human, 72 h. It is filed as cell-based. A digest of the protocol:
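HEL cells were seeded at 5 × 10^3 cells/well and grown for 24 h, then given medium with graded compound concentrations. After 3 days at 37 °C, cells were counted with a Coulter counter.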

Series [7] is described as follows: Selectivity index, ratio of CC50 for HEL cells to EC50 for Varicella zoster virus Oka infected in HEL cells. It is filed as toxicity, cell-based. The following applies: human, read-out: Ratio CC50/EC50. In outline:
(§3)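 SI is CC50 divided by EC50. CC50 comes from the 3-day HEL Coulter-counter growth assay. EC50 comes from the VZV plaque-reduction assay (20 PFU inoculum).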

A short description of series [8]: Selectivity index, ratio of CC50 for HEL cells to EC50 for thymidine kinase deficient Varicella zoster virus 07/1 infected in HEL cells. It is filed as toxicity, cell-based. The following applies: human, read-out: Ratio CC50/EC50. In outline:
as §3

Series [9] has as its system Human alphaherpesvirus 1. In words: Antiviral activity against Human simplex virus 1 KOS infected in HEL cells assessed as reduction in viral cytopathic effect. Format: functional, organism-based. The following applies: Human alphaherpesvirus 1, KOS. In outline: as §1
In series [10] the test system is Human alphaherpesvirus 1. The series is described as follows: Antiviral activity against thymidine kinase deficient acyclovir-resistant Human simplex virus 1 KOS infected in HEL cells assessed as reduction in viral cytopathic effect. It is filed as functional, organism-based. The following applies: Human alphaherpesvirus 1, KOS. A digest of the protocol:
as §1
(In general: Protection from cytopathic effect is a common read-out in antiviral testing.)

In series [11] the test system is Human alphaherpesvirus 2. The series is described as follows: Antiviral activity against Human simplex virus 2 G infected in HEL cells assessed as reduction in viral cytopathic effect. It is filed as functional, organism-based. The following applies: Human alphaherpesvirus 2, strain G. In outline:
as §1

Series [12] relates to Vaccinia virus. The series is described as follows: Antiviral activity against Vaccinia virus infected in HEL cells assessed as reduction in viral cytopathic effect. Format: functional, organism-based. The note with it: Orthopoxvirus vaccinia. In outline: as §1
Series [13] has as its system Human coronavirus 229E. The series is described as follows: Antiviral activity against Human coronavirus 229E infected in HEL cells assessed as reduction in viral cytopathic effect. It is filed as functional, organism-based. In outline: as §1
The test system of series [14] is Human respirovirus 3. The series is described as follows: Antiviral activity against Human parainfluenza virus 3 infected in African green monkey Vero cells assessed as reduction in viral cytopathic effect. It is filed as functional, organism-based. In outline:
as §1

The subject of series [15] is Mammalian orthoreovirus 1. In words: Antiviral activity against Reovirus-1 infected in African green monkey Vero cells assessed as reduction in viral cytopathic effect. Format: functional, organism-based. In outline:
as §1

The test system of series [16] is Sindbis virus. In words: Antiviral activity against Sindbis virus infected in African green monkey Vero cells assessed as reduction in viral cytopathic effect. Format: functional, organism-based. In outline:
as §1

Series [17] has as its system Coxsackievirus B4. The series is described as follows: Antiviral activity against Coxsackievirus B4 infected in African green monkey Vero cells assessed as reduction in viral cytopathic effect. It is filed as functional, organism-based. In outline:
as §1

The subject of series [18] is Vesicular stomatitis virus. The series is described as follows: Antiviral activity against Vesicular stomatitis virus infected in human HeLa cells assessed as reduction in viral cytopathic effect. It is filed as functional, organism-based. In outline:
as §1

Series [19] relates to Coxsackievirus B4. The series is described as follows: Antiviral activity against Human coxsackievirus B4 infected in human HeLa cells assessed as reduction in viral cytopathic effect. It is filed as functional, organism-based. In outline:
as §1

The subject of series [20] is Respiratory syncytial virus. In words: Antiviral activity against Respiratory syncytial virus infected in human HeLa cells assessed as reduction in viral cytopathic effect. It is filed as functional, organism-based. In outline: as §1
For series [21], the system named is Influenza A virus. The series is described as follows: Antiviral activity against Influenza A virus (H1N1) infected in MDCK cells assessed as reduction in viral cytopathic effect. It is filed as functional, organism-based. In outline: (§4)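 Nearly confluent MDCK cultures were infected with 100 CCID50 of virus with compound at varying concentrations (100, 20, … μM). CPE was scored when complete in untreated infected controls.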

Series [22] concerns Influenza A virus H3N2. In words: Antiviral activity against Influenza A virus H3N2 infected in MDCK cells assessed as reduction in viral cytopathic effect. It is filed as functional, organism-based. In outline:
as §4

For series [23], the system named is Influenza B virus. In words: Antiviral activity against Influenza B virus infected in MDCK cells assessed as reduction in viral cytopathic effect. It is filed as functional, organism-based. A digest of the protocol:
as §4

The test system of series [24] is Human immunodeficiency virus 1. In words: Antiviral activity against Human immunodeficiency virus 1 LAV1 infected in primary human PBM cells after 6 days by reverse transcriptase activity-based assay. It is filed as functional, organism-based.

From ChEMBL document CHEMBL4196014, “Highly convergent synthesis and antiviral activity of (E)-but-2-enyl nucleoside phosphonoamidates” (Eur J Med Chem, 2018) come the findings set out here.

Each structure is given as a SMILES string. Calls of active or inactive are those of the source. The calls are words filed in the database; no cut-off is given here. A value given as a limit tells only on which side of the number the result lay.

The term EC50 denotes the midpoint of the concentration-response curve. As a reminder, the CC50 is the concentration giving 50% cytotoxicity. `Cc1cn(C/C=C/C[P@](=O)(N[C@@H](C)C(=O)OCc2ccccc2)Oc2ccccc2)c(=O)[nH]c1=O`: the EC50 in [1] came to 29.9 µM; in [2] it was 44.7 µM; in series [3] it was 0.39 µM; in series [4], 0.33 µM; in series [9] it was 9.6 µM; in series [10], 3.2 µM. In addition, the EC50 is 5.3 µM in [11], more than 100 µM in series [12] and 24.6 µM in [13]. The MCC in series [5] was more than 100 µM. Also, the CC50 in [6] is not below 83 µM. In addition, the selectivity ratio in series [7] was not below 213; in series [8] it was not below 252. For the same molecule, the result in series [14], in series [15], in series [16], in series [17], in [18] and in series [19] was inactive. Moreover, the outcome in series [20], in series [21], in series [22], in [23] and in [24] was inactive.
With `Cc1cn(C/C=C/C[P@@](=O)(N[C@@H](C)C(=O)OCc2ccccc2)Oc2ccccc2)c(=O)[nH]c1=O`, the half-maximal effective concentration (EC50) was 34.2 µM in [1]; 52.5 µM in series [2]; 0.59 µM in [3]; 0.39 µM in [4]; 11.5 µM in series [9]; 4.1 µM in series [10]. Besides, the EC50 in series [11] amounted to 2.9 µM; in series [13], 60 µM. For the same molecule, the MCC in series [5] was more than 100 µM. Moreover, the CC50 in [6] came out at 55 µM. The selectivity ratio is 93 in series [7] and 141 in [8]. The outcome in series [14], in series [15], in series [16], in series [17], in series [18] and in [19] was inactive. Moreover, the result in series [20], in [21], in series [22], in series [23] and in series [24] was inactive.
Regarding `COC(=O)[C@H](C)NP(=O)(C/C=C/Cn1cc(C)c(=O)[nH]c1=O)Oc1ccccc1` (stereo not given in full), the EC50 in series [1] is not below 72 µM; in series [2], not below 70 µM; in series [3], 8.13 µM; in series [4], 1.82 µM; in series [9], 59 µM; in [10], 23.5 µM. The EC50 in [11] is 31 µM; in series [12] it was more than 100 µM; in [13], more than 100 µM. Further, in series [5], the MCC was more than 100 µM. In addition, in [6], the CC50 is more than 100 µM. The results for the selectivity ratio in series [7] and in series [8] were more than 12 and more than 55, respectively. The result in series [14], in series [15], in [16], in series [17], in series [18] and in [19] was inactive. Also, the outcome in series [20], in [21], in [22], in series [23] and in [24] was inactive.
`Cc1cn(C/C=C/CP(=O)(N[C@@H](C)C(=O)OC(C)C)Oc2ccccc2)c(=O)[nH]c1=O` (stereo not given in full): the EC50 in series [1] is 25.9 µM; in series [2], 13.5 µM; in series [3], 4.59 µM; in series [4] it was 1.03 µM; in series [9] it was more than 100 µM; in series [10] it was more than 100 µM. Also, the EC50 in series [11], in series [12] and in [13] was more than 100 µM throughout. For the same molecule, in [5], the MCC was more than 100 µM. In [6], this molecule displayed a CC50 of more than 100 µM. Also, the selectivity ratio in series [7] is more than 22; in series [8], more than 97. Also, the result in [14], in [15], in [16], in series [17], in series [18] and in series [19] was inactive. The outcome in series [20], in series [21], in [22], in series [23] and in [24] was inactive.
